Data taken from ChEMBL document CHEMBL1125492, “The calanolides, a novel HIV-inhibitory class of coumarin derivatives from the tropical rainforest tree, Calophyllum lanigerum” (J Med Chem, 1992).

Key:
CEM-SS [1] = assay: Concentration inhibiting HIV-1 induced cytopathic effects in human T-lymphoblastic cells(CEM-SS) and essentially halted HIV-1 replication.; format: functional, cell-based
Procedure, shortened: (§1)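 CEM-SS cells kept in phenol-red-free RPMI 1640 with 5% fetal bovine serum, 2 mM L-glutamine and 50 μg/mL gentamicin, seeded at 2.0×10^5 cells/mL. Infected with HIV-1 RF (HTLV-III_RF) or left uninfected. Compound dissolved in DMSO, diluted in medium (final DMSO ≤1%), tested over <0.1 to >10 μM. Incubated 6 days at 37 °C, 5% CO2. Viability read by XTT-tetrazolium; quadruplicate infected wells, duplicate uninfected wells.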

CEM-SS [2] = assay: Maximum protection of human T-lymphoblastic cells(CEM-SS) from cytopathic effects of HIV-1 by the compound; format: functional; procedure, shortened: as §1
CEM-SS [3] = assay: Potency to inhibit HIV-1 induced cytopathic effects in human T-lymphoblastic cells(CEM-SS) and essentially halted HIV-1 replication.; format: functional, cell-based; procedure, shortened: as §1
[4] = Apparent in vitro therapeutic induces(TI) of the compound; format: ADME
[5] = tested on: CEM-SS cells (Homo sapiens); assay: Cytotoxicity against CEM-SS cells
CEM-SS [6] = assay: Inhibition of HIV-1 replication in CEM-SS human lymphoblastoid cells in vitro; format: functional, cell-based
Procedure, shortened: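 CEM-SS cells infected with HIV-1 RF and treated with a concentration range for 6 days at 37 °C, 5% CO2 (final DMSO ≤1%). Cell-free supernatant assayed for viral reverse transcriptase activity, p24 antigen and syncytium-forming units. Values expressed as percent of infected, untreated controls; each point is the mean of at least quadruplicate determinations.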

| IC50 (CEM-SS [1]) [µM] | EC50 (CEM-SS [3]) [µM] | Therapeutic indices [4] [TI] | EC50 (CEM-SS [6]) [µM] | SMILES | Max protection (CEM-SS [2]) [%] | IC50 [5] [µM] |
| --- | --- | --- | --- | --- | --- | --- |
| 27 |  |  |  | CCCc1cc(=O)oc2c3c(c4c(c12)OC(C)(C)C=C4)O[C@H](C)[C@H](C)C3=O |  |  |
| 20 | 0.1 | 200 | 0.08 | CCCc1cc(=O)oc2c3c(c4c(c12)OC(C)(C)C=C4)O[C@H](C)[C@@H](C)[C@@H]3O [CALANOLIDE A] | 100 | 16 |
| 25 |  |  |  | CCCC1CC(=O)Oc2c(C(=O)C(C)C(C)O)c(O)c3c(c21)OC(C)(C)C=C3 (stereo unspecified) [CALANOLIDE E2] |  |  |
| 19 |  |  |  | CCCc1cc(=O)oc2c3c(c4c(c12)OC(C)(C)C=C4)O[C@H](C)[C@@H](C)[C@H]3OC | 35 |  |
| 13 | 2.7 | 5 |  | CCCc1cc(=O)oc2c3c(c4c(c12)OC(C)(C)C=C4)O[C@H](C)[C@@H](C)[C@@H]3OC(C)=O | 100 |  |
| 21 |  |  |  | CCCc1cc(=O)oc2c3c(c4c(c12)OC(C)(C)C=C4)O[C@H](C)[C@@H](C)[C@@H]3OC |  |  |
| 30 |  |  |  | CCCc1cc(=O)oc2c3c(c4c(c12)OC(C)(C)C=C4)O[C@H](C)[C@H](C)[C@@H]3O [CALANOLIDE C] | 30 |  |
| 15 | 0.4 | 37 |  | CCCc1cc(=O)oc2c3c(c4c(c12)OC(C)(C)C=C4)O[C@H](C)[C@@H](C)[C@H]3O [(+)-CALANOLIDE B] | 100 |  |
